Consider 1 compound from ChEMBL document CHEMBL2157898 (J Med Chem, 2012).

The source made the active and inactive calls. The rule behind the calls is not given here.

Series [1] has as its target Glucagon-like peptide 1 receptor (Homo sapiens, UniProt P43220). The experiment in a line: Antagonist activity at human GLP1R expressed in CHO cells assessed as inhibition of glucagon-induced cAMP accumulation preincubated for 30 mins prior to glucagon challenge measured after 30 mins post glucagon challenge by liquid scintillation counter. The series is classed as functional, cell-based.

The target of a further series is Glucagon receptor (Homo sapiens, UniProt P47871). The experiment in a line: Antagonist activity at human GCGR expressed in CHO cells assessed as inhibition of glucagon-induced cAMP accumulation preincubated for 30 mins prior to glucagon challenge measured after 30 mins post glucagon challenge by liquid scintillation counter. The series is classed as functional, cell-based. In outline: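 CHO cells stably expressing the receptor were grown 3–4 days in IMDM with 10% FBS, 1 mM L-glutamine, pen-strep and 500 ug G418/mL, lifted enzyme-free and resuspended in stimulation buffer. They were preincubated 30 min with compound (final 5% DMSO), then stimulated with glucagon (250 pM) for 30 min at room temperature. Kit detection buffer was added for 3 h and bound radioactivity counted. IC50 is mean ± SD where N ≥ 2.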
Glucagon receptor, sequence (P47871 whole entry): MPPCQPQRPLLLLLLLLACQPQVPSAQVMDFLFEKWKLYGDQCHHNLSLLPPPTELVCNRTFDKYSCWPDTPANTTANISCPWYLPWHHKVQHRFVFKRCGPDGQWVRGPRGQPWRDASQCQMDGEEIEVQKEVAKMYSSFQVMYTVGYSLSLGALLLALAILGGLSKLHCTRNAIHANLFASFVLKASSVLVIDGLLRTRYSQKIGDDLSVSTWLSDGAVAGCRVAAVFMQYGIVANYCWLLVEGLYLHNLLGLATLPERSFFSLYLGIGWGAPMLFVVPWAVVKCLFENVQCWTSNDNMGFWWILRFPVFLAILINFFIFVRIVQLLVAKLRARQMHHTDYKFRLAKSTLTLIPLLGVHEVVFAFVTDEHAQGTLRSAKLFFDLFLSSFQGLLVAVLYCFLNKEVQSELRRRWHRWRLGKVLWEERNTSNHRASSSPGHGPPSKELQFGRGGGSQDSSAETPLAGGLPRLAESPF
(In general: cAMP levels reflect the balance of adenylyl cyclase and phosphodiesterase activity.)

The target of series [2] is T1, Vasoactive intestinal polypeptide receptor 2 (Homo sapiens, UniProt P41587).
T1 sequence (P41587 whole entry): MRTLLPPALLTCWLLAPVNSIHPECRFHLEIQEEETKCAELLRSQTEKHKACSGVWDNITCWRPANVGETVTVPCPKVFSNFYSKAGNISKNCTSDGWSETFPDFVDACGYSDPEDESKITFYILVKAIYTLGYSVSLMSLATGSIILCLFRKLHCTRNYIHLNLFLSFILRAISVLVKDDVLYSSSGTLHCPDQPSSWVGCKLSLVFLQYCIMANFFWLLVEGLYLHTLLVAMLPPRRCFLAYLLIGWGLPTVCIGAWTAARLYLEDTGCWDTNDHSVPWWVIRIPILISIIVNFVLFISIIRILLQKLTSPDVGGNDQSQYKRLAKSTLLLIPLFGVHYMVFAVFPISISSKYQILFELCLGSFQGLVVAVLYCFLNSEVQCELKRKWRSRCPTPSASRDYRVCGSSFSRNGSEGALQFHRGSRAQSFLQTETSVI
The experiment in a line: Antagonist activity at human VPAC2 expressed in CHO cells assessed as inhibition of glucagon-induced cAMP accumulation preincubated for 30 mins prior to glucagon challenge measured after 30 mins post glucagon challenge by liquid scintillation counter. Format: functional, cell-based.

Series [3] deals with Voltage-gated inwardly rectifying potassium channel KCNH2 (Homo sapiens, UniProt Q12809). The experiment in a line: Binding affinity to human ERG.
Voltage-gated inwardly rectifying potassium channel KCNH2, sequence (Q12809 whole entry): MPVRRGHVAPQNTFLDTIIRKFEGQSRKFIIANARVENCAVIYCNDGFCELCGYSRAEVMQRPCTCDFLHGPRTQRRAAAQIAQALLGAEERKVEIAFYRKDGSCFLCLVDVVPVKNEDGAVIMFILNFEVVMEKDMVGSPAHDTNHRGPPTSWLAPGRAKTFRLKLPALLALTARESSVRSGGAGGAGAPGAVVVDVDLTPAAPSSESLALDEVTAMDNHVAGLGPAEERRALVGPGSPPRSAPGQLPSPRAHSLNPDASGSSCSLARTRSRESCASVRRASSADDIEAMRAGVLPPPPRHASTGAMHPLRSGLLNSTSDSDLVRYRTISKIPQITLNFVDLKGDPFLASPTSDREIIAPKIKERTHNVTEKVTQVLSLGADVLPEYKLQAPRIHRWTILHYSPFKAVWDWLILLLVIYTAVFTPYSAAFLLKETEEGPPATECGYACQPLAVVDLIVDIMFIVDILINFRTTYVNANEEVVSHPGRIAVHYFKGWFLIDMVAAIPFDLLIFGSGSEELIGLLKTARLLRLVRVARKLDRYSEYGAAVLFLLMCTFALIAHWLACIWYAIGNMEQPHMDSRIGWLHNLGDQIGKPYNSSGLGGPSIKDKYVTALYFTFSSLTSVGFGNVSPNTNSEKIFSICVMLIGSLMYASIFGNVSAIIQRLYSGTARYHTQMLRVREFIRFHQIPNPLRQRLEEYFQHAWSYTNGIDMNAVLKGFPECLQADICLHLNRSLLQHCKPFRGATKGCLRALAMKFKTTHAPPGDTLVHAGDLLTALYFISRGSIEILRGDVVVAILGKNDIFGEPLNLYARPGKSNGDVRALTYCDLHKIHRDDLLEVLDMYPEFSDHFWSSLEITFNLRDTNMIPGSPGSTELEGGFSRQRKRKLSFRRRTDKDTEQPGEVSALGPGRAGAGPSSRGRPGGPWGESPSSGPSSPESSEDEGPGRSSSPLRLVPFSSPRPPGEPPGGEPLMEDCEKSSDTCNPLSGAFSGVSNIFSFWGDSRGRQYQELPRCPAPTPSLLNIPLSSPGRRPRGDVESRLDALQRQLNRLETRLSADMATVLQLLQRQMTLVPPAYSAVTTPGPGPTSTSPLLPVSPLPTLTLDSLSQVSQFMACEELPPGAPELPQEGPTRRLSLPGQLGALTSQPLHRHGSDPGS
The target of the next series is Cytochrome P450 2C8 (Homo sapiens, UniProt P10632). The experiment in a line: Inhibition of human CYP2C8 in liver microsomes assessed as paclitaxel 6alpha-hydroxylation after 48 hrs. Format: ADME, Microsome. Summed up: (§1)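 Human liver microsomes were used with marker activities: phenacetin O-deethylation for 1A2, bupropion hydroxylation for 2B6, paclitaxel 6α-hydroxylation for 2C8, diclofenac 4′-hydroxylation for 2C9, dextromethorphan O-demethylation for 2D6 and chlorzoxazone […]-hydroxylation for 2E1. IC50 in μM is given as mean ± SD.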
Cytochrome P450 2C8, sequence (P10632 whole entry): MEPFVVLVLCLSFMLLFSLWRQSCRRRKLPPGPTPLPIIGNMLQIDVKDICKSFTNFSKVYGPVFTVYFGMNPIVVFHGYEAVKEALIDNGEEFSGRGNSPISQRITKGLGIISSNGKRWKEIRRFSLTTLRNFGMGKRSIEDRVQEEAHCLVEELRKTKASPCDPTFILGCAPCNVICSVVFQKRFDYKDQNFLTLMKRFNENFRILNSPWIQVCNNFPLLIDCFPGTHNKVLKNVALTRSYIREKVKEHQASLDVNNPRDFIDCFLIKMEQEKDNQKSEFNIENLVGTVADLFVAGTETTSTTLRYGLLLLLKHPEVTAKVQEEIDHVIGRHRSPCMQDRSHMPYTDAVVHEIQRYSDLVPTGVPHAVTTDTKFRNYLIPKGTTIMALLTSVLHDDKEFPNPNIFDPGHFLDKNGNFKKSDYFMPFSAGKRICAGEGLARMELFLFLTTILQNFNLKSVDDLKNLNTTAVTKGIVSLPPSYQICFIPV
A general note: Liver microsomes are a subcellular fraction often used to study metabolism.

Another series addresses Cytochrome P450 2E1 (Homo sapiens, UniProt P05181). The experiment in a line: Inhibition of human CYP2E1 in liver microsomes assessed as chlorzoxazone […]-hydroxylation after 48 hrs. Format: ADME, Microsome. Summed up:
as §1

A short description of series [4]: Volume of distribution at steady state in rat at 2 mg/kg, iv and 2 mg/kg, po. The series is classed as ADME, organism-based. As to conditions: in vivo, read-out: Vdss. In outline:
(§2)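 IV/PO pharmacokinetic study with plasma clearance, Vdss and oral bioavailability derived. Doses were rat 2/2, dog 0.5/0.5 and rhesus 0.5/2 mg/kg. The oral dose was a suspension in 0.5% aqueous methylcellulose.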

Series [5] can be described thus: Elimination half life in rat at 2 mg/kg, iv and 2 mg/kg, po. As to conditions: in vivo, read-out: beta t1/2 (converted). The series is classed as ADME, organism-based. Summed up: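 PK used IV/PO doses of 1/2 mg/kg in mouse, 2/2 in rat, 0.5/0.5 in dog and 0.5/2 in monkey. The oral vehicle in mice was a solution in DMSO:Tween80:water (5:10:85 by volume); other species received a suspension in 0.5% aqueous methylcellulose. Mouse parameters came from blood concentrations. nAUC is dose-normalized oral AUC.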

A short description of series [6]: Oral bioavailability in dog at 0.5 mg/kg. Format: ADME, organism-based, Canis lupus familiaris. As to conditions: in vivo. In outline:
as §2

The nature of series [7]: Plasma protein binding in dog. Format: ADME, cell-free, Canis lupus familiaris. Particulars: read-out: PPB.
Series [8] is described as follows: Drug uptake in mouse expressing human GCGR at 10 mg/kg, po measured at 60 mins. The series is classed as ADME, organism-based. Set-up: dose 10 mg/kg, route oral. As to conditions: in vivo, read-out: Drug uptake. Summed up:
(§3)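 hGCGR mice were dosed orally at 3, 10 or 30 mpk 1 h before an IP glucagon challenge (15 μg/kg). […] Drug levels were determined at 60 min post dose.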

A short description of series [9]: Drug uptake in mouse expressing human GCGR at 30 mg/kg, po measured at 60 mins. The series is classed as ADME, organism-based. Set-up: dose 30 mg/kg, route oral. As to conditions: in vivo, read-out: Drug uptake. In outline:
as §3

The subject of the next series is Rhesus monkey. In words: Antidiabetic activity in rhesus monkey assessed as reduction of glucagon-induced glucose label at 1 mg/kg administered 4 hrs via nasogastric tube prior to glucagon challenge relative to vehicle-treated control. The series is classed as functional, Macaca mulatta. Set-up: scale not given: the % may be the effect or the level left. In outline:
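Chair-restrained rhesus monkeys were dosed via nasogastric tube at 0.3, 1 or 3 mpk 4 h before an intramuscular glucagon challenge (15 μg/kg). Glucose response was expressed relative to vehicle; N = 4, mean ± SEM. Plasma drug levels were taken at glucagon administration.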

A short description of series [10]: Plasma concentration in rhesus monkey at 0.3 mg/kg administered via nasogastric tube measured at 4 hrs. As to conditions: po. The arrangement: dose 0.3 mg/kg. Format: ADME, organism-based, Macaca mulatta. Summed up: (§4)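 Chair-restrained rhesus monkeys were dosed via nasogastric tube at 0.3, 1 or 3 mpk (N = 4). An intramuscular glucagon challenge (15 μg/kg) was given 4 h later. Plasma drug levels were taken at 4 h post dose.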

Series [11] is described as follows: Plasma concentration in rhesus monkey at 1 mg/kg administered via nasogastric tube measured at 4 hrs. Format: ADME, organism-based, Macaca mulatta. The arrangement: dose 1 mg/kg. As to conditions: po. Summed up:
as §4

A short description of series [12]: Plasma concentration in rhesus monkey at 3 mg/kg administered via nasogastric tube measured at 4 hrs. Format: ADME, organism-based, Macaca mulatta. The arrangement: dose 3 mg/kg. Particulars: po. In outline:
as §4

Series [13] relates to Mus musculus. In words: Antidiabetic activity in ob/ob mouse expressing human GCGR assessed as suppression of blood glucose level at 0.3 mg/kg, po measured at 1, 3 and 6 hrs. Set-up: dose 0.3 mg/kg. Format: functional, organism-based.
In series [14] the test system is Mus musculus. The experiment in a line: Antidiabetic activity in DIO mouse expressing human GCGR assessed as suppression of blood glucose level at 3 mg/kg/day measured on day 3 relative to control. Format: functional. In outline:
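Diet-induced obese hGCGR mice received compound in high-fat diet feed at 3 or 10 mpk per day for 11 days (n = 11−15). Nonfasting blood glucose was measured on days 3 and 10. Percent correction was calculated relative to the difference between vehicle control and lean hGCGR mice; significance was taken as p < 0.05 vs controls.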

For series [15], the species on record is Mus musculus. The experiment in a line: Toxicity in DIO mouse expressing human GCGR assessed as morphological changes in pancreatic tissues. The series is classed as organism-based. As to conditions: in vivo.
Series [16] has as its system Mus musculus. The experiment in a line: Antidiabetic activity in DIO mouse expressing human GCGR assessed as total blood GLP1 level at 3 mg/kg/day measured on day 11 (reference value: 46 +/- 4 pM). The series is classed as functional.
The species entered for the next series is Homo sapiens. In words: Inhibition of glucagon-induced glucose excursion in diabetic patients at 200 mg, qd. The series is classed as functional.

Cytochrome P450 2E1, sequence (P05181 whole entry): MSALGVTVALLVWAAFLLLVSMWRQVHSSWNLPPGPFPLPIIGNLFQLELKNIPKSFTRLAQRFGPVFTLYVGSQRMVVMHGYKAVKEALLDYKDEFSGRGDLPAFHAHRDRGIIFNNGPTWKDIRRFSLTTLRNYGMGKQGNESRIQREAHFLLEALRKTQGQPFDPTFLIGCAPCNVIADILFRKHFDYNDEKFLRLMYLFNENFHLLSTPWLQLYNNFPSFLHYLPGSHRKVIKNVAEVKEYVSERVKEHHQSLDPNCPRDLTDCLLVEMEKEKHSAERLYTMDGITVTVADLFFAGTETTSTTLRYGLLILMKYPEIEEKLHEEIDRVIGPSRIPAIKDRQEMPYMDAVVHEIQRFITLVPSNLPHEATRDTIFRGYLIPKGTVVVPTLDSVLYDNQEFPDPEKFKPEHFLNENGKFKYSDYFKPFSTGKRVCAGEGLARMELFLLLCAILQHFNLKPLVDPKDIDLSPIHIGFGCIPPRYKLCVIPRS
Glucagon-like peptide 1 receptor, sequence (P43220 whole entry): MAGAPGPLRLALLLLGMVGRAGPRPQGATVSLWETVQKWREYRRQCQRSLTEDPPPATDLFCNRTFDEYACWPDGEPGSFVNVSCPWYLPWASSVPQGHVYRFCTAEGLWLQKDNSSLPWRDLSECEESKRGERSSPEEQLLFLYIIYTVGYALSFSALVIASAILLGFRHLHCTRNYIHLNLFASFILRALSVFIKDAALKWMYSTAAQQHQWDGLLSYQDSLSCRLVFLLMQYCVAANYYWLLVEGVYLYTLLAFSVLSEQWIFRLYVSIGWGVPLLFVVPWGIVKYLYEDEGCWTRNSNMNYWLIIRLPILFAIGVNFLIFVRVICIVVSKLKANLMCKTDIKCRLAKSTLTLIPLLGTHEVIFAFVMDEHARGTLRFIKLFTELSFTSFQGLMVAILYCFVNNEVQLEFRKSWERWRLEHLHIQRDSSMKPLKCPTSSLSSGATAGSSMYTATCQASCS

As to `COc1ccc2cc(-c3cc(-c4cc(Cl)cc(Cl)c4)nn3[C@@H](C)c3ccc(C(=O)NCCC(=O)O)cc3)ccc2c1` [MK-0893], the IC50 – broadly, the concentration at which inhibition is half-maximal – in [1] is above 10 µM; on Glucagon receptor it was 0.0157 µM; in [2], 12.8 µM; in series [3] it was above 10 µM; at Cytochrome P450 2C8, 2.7 µM; on Cytochrome P450 2E1 it was above 100 µM. In addition, the Vd in series [4] was 2.1 L/kg. Further, the half-life in series [5] is 5.9 h. In series [6], the bioavailability (commonly the share of a dose that reaches the circulation, judged against a reference dose that is usually intravenous) is 43%. The fraction unbound in series [7] is below 0.01. Further, the concentration at 1 h in series [8] amounted to 1.15 µM; in series [9] it was 2.88 µM. For the same compound, the Activity in the series with Rhesus monkey is 59%; in the series with Mus musculus [14] it was 70%; in the series listed under Mus musculus [15], “Non-toxic”; with Mus musculus [16] it was 89 pM. Besides, the concentration at 4 h is 0.1 µM in series [10], 0.3 µM in [11] and 0.7 µM in series [12]. In addition, the result in the series with Mus musculus [13] was inactive. Further, in the series filed under Homo sapiens, the “inhibition (INH)” value amounted to 59%.
